Activity calls are given as the source filed them. The calls are words filed in the database; no cut-off is given here.
Legend:
[1] = biological target: T1, Interferon alpha/beta receptor 1 (Homo sapiens) (UniProt P17181); assay: Activity at IFNAR in human Daudi cells assessed as induction of stat1 tyrosine phosphorylation at 100 umol after 5 to 30 mins; assay type: cell-based
T1 sequence (whole entry): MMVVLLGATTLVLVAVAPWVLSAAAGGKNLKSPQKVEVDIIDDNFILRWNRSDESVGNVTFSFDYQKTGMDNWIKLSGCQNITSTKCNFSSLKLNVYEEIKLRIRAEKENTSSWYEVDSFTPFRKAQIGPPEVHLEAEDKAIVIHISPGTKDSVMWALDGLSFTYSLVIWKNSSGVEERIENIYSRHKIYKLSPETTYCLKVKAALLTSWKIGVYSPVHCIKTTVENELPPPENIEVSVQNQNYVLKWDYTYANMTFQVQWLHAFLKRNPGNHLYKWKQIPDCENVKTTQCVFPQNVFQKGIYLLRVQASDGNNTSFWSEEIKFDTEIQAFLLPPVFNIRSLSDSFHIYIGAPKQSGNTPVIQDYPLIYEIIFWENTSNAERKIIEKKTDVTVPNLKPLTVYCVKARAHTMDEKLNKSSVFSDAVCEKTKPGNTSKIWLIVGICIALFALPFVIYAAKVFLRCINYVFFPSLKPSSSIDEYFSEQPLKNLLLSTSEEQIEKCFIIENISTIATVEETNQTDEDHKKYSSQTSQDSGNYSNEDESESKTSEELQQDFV

[2] = biological target: T1, Interferon alpha/beta receptor 1 (Homo sapiens); assay: Antagonist activity at IFNAR in human Daudi cells assessed as reduction of IFN-inducible Stat1:Stat3-pIRE complex formation at 100 umol by electrophoretic mobility shift assay; assay type: functional, cell-based
[3] = biological target: T1, Interferon alpha/beta receptor 1 (Homo sapiens); assay: Antagonist activity at IFNAR in human Daudi cells assessed as reduction of IFN-inducible Stat1:Stat1-pIRE complex formation at 100 umol by electrophoretic mobility shift assay; assay type: functional, cell-based
[4] = biological target: T1, Interferon alpha/beta receptor 1 (Homo sapiens); assay: Antagonist activity at IFNAR in human Daudi cells assessed as inhibition of IFN-inducible Stat1 tyrosine phosphorylation by SDS-PAGE; assay type: functional, cell-based
Outline: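 Daudi cells were left untreated or exposed to IFN alfacon-1 (100 pg) for 15 min, with or without compound (dose–response 20–100 µM). Lysates were run on SDS-PAGE, transferred to nitrocellulose and immunoblotted for phospho-Stat1. Membranes were stripped and reprobed for total Stat1, or β-actin served as the loading control.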

Activity [1] | SMILES | also measured
inactive | CC(C)OCCCNc1nc(OCCCN)cc(OC(C)C)n1 | 
inactive | CC(C)OCCCNc1nc(OCCN(C)C)cc(OC(C)C)n1 | 
inactive | CC(C)OCCCNc1nc(OCCCCNC(=N)N)cc(OCCN(C)C)n1 | 
inactive | CN(C)CCSc1ccc(-c2cc(-c3cccs3)nc(SCCN(C)C)n2)cc1 | Activity [2]: Active; Activity [3]: Active; Activity [4]: Dose-dependent effect
inactive | CC(C)OCCCNc1cc(OCCN(C)C)nc(Oc2ccc(CCN)cc2)n1 | 
inactive | CN(C)CCSc1ccc(-c2cc(-c3ccco3)nc(SCCN(C)C)n2)cc1 | Activity [2]: Active; Activity [3]: Active; Activity [4]: Dose-dependent effect
inactive | COCCNc1cc(OCCN(C)C)nc(OCCN)n1 | 
inactive | COCCNc1nc(OCCCCNC(=N)N)cc(OCCN(C)C)n1 | 
inactive | CCOc1cc(OCCCCN)nc(NCCCOC(C)C)n1 | 
inactive | CC(C)OCCCNc1cc(OCCN(C)C)nc(OCCCNC(=N)N)n1 | 
inactive | COCCNc1cc(OCCN(C)C)nc(OCCNC(=N)N)n1 | 
inactive | CC(C)OCCCNc1cc(OCCN(C)C)nc(OCCCN)n1 | 
inactive | COCCNc1cc(OCCN(C)C)nc(OCCCNC(=N)N)n1 | 
inactive | CCOc1cc(N(C)C)nc(NCCCOC(C)C)n1 | 
inactive | CCOc1cc(OCCCN)nc(NCCCOC(C)C)n1 | 
inactive | COCCNc1nc(OCCCCN)cc(OCCN(C)C)n1 | 
inactive | CN(C)CCSc1nccc(-c2ccco2)n1 | 
inactive | COCCNc1cc(OCCN(C)C)nc(OCCCN)n1 | 
inactive | CC(C)Oc1cc(OCCN(C)C)nc(OCCN(C)C)n1 | 
inactive | COCCNc1cc(OC(C)C)nc(OC(C)C)n1 | 
inactive | CCOc1cc(OCCN(C)C)nc(NCCCOC(C)C)n1 | 
inactive | CN(C)CCSc1nccc(-c2cccs2)n1 | 
inactive | CC(C)OCCCNc1nc(OCCN)cc(OCCN(C)C)n1 | 
inactive | CCOc1cc(OCCN(C)C)nc(OCCN(C)C)n1 | 
inactive | CC(C)OCCCNc1nc(OCCCCN)cc(OCCN(C)C)n1 | 

SMILES | Activity [1] | also measured
COCCNc1cc(OCCN(C)C)nc(Oc2ccc(CCN)cc2)n1 | inactive | 
